According to ChEMBL document CHEMBL3233008, “Design, synthesis, and biological evaluation of Erythrina alkaloid analogues as neuronal nicotinic acetylcholine receptor antagonists” (J Med Chem, 2013):
Activity calls are given as the source filed them. The rule behind the calls is not given here.

How the values were obtained:
[1] = biological target: Neuronal acetylcholine receptor subunit alpha-7 (Homo sapiens, UniProt P36544); test: Displacement of [3H]cytisine from alpha7 nAChR (unknown origin)
[2] = biological target: Nicotinic acetylcholine receptor alpha-4/beta-2 (Mus musculus, UniProt Q8R493+Q9ERK7); test: Antagonist activity at mouse alpha4/beta2 nAChR expressed in HEK293 cells assessed as inhibition of (S)-nicotine-induced activity by FLIPR membrane potential blue assay; format: cell-based
Method in brief: (§1)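 Mouse α4β2 in stably transfected HEK293T cells and rat α3β4 in stable HEK293 cells; FLIPR Membrane Potential Blue read-out. (S)-Nicotine agonist at EC70–EC80: 1 μM for α4β2, 3 μM for α3β4. Functional IC50 from 3–5 experiments in duplicate.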

[3] = biological target: T1, Neuronal acetylcholine receptor; alpha3/beta4 (Rattus norvegicus, UniProt P04757+P12392); test: Antagonist activity at rat alpha3/beta4 nAChR expressed in HEK293 cells assessed as inhibition of (S)-nicotine-induced activity by FLIPR membrane potential blue assay; format: cell-based; method in brief: as §1
[4] = Displacement of [3H]MLA from rat/mouse alpha7 nAChR/5HT3A expressed in tsA201 cells; format: cell-based
Method in brief: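 [3H]MLA binding on membranes from tsA201 cells transiently expressing a chimera of rat α7 amino-terminal domain and murine 5-HT3A ion-channel domain. Ki from IC50 via Cheng–Prusoff; 3–5 experiments in duplicate.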

[5] = biological target: Neuronal acetylcholine receptor; alpha4/beta2 (Rattus norvegicus, UniProt P09483+P12390); test: (§2) Displacement of [3H]epibatidine from rat alpha4/beta2 nAChR expressed in HEK293 cells; format: cell-based
Method in brief: (§3)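 Membranes from HEK293 cells stably expressing rat α4β2, α3β4 or α4β4; [3H]epibatidine competition binding. IC50 converted to Ki by Cheng–Prusoff. Means of 3–5 experiments in duplicate.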

[6] = biological target: Neuronal acetylcholine receptor; alpha4/beta2 (Rattus norvegicus) (UniProt P09483+P12390); test: as §2; format: cell-based; method in brief: as §3
[7] = biological target: T1, Neuronal acetylcholine receptor; alpha3/beta4; test: Displacement of [3H]epibatidine from rat alpha3/beta4 nAChR expressed in HEK293 cells; format: cell-based; method in brief: as §3
[8] = biological target: Neuronal acetylcholine receptor; alpha4/beta4 (Rattus norvegicus, UniProt P09483+P12392); test: Displacement of [3H]epibatidine from rat alpha4/beta4 nAChR expressed in HEK293 cells; format: cell-based; method in brief: as §3
[9] = biological target: Sodium-dependent serotonin transporter (Homo sapiens, UniProt P31645); test: Displacement of [3H]-serotonin from human SERT expressed in African green monkey COS7 cells after 10 mins; format: cell-based, COS-7
Method in brief: (§4)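 COS7 cells transiently transfected with human SERT, NET or DAT, assayed 40–48 h later. 30 min preincubation with compound in PBS pH 7.4 plus 0.1 mM CaCl2, 0.5 mM MgCl2; ascorbic acid 1 mM added for NET/DAT. Substrate 50 nM final: [3H]serotonin for SERT, [3H]dopamine for NET/DAT.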

Rattus norvegicus [10] = species: Rattus norvegicus; test: Selectivity ratio of Ki for rat alpha3/beta4 nAChR to Ki for rat alpha4/beta2 nAChR
[11] = biological target: Sodium-dependent dopamine transporter (Homo sapiens, UniProt Q01959); test: Displacement of [3H]-dopamine from human DAT expressed in African green monkey COS7 cells after 10 mins; format: cell-based, COS-7; method in brief: as §4
[12] = Selectivity ratio of Ki for rat/mouse alpha7 nAChR/5HT3A to Ki for rat alpha4/beta2 nAChR
[13] = biological target: Sodium-dependent noradrenaline transporter (Homo sapiens, UniProt P23975); test: Displacement of [3H]-dopamine from human NET expressed in African green monkey COS7 cells after 10 mins; format: cell-based, COS-7; method in brief: as §4
Rattus norvegicus [14] = species: Rattus norvegicus; test: Selectivity ratio of Ki for rat alpha4/beta4 nAChR to Ki for rat alpha4/beta2 nAChR
Mus musculus = test: Antidepressant like activity in mouse at 30 mg/kg, sc administered 20 mins before test measured for 6 mins by forced swimming test; format: functional, organism-based; set-up: dose 30 mg/kg
Method in brief: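 Mice, n = 7–8, placed singly in a 16 cm beaker holding 20 cm of water at 23.5–24.5 °C. Compound in 0.9% saline given sc at 10 mL/kg 20 min before testing. Swim distance tracked by camera over 6 min, with the first minute excluded. Analysed by one-way ANOVA with planned comparisons.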

[15] = biological target: Neuronal acetylcholine receptor; alpha4/beta2 (Homo sapiens, UniProt P17787+P43681); test: Displacement of [3H]cytisine from alpha4/beta2 nAChR (unknown origin); format: protein-complex assay
Chain of Neuronal acetylcholine receptor; alpha4/beta2 (Homo sapiens, UniProt P17787+P43681) (P17787 whole entry): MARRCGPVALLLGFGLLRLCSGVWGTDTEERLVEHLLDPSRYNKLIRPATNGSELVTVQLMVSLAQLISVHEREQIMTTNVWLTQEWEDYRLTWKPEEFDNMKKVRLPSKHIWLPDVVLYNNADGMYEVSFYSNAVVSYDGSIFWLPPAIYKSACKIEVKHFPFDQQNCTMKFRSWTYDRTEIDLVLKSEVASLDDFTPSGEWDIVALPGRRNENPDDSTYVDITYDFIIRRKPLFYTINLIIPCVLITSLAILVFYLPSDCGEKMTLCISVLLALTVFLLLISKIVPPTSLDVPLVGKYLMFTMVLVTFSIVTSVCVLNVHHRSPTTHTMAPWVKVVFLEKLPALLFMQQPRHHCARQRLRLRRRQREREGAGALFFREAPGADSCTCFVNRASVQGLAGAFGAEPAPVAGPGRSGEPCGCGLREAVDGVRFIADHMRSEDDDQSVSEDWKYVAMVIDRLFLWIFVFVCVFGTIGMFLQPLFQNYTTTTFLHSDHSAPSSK
Chain of Neuronal acetylcholine receptor; alpha4/beta2 (Homo sapiens, UniProt P17787+P43681) (P43681 whole entry): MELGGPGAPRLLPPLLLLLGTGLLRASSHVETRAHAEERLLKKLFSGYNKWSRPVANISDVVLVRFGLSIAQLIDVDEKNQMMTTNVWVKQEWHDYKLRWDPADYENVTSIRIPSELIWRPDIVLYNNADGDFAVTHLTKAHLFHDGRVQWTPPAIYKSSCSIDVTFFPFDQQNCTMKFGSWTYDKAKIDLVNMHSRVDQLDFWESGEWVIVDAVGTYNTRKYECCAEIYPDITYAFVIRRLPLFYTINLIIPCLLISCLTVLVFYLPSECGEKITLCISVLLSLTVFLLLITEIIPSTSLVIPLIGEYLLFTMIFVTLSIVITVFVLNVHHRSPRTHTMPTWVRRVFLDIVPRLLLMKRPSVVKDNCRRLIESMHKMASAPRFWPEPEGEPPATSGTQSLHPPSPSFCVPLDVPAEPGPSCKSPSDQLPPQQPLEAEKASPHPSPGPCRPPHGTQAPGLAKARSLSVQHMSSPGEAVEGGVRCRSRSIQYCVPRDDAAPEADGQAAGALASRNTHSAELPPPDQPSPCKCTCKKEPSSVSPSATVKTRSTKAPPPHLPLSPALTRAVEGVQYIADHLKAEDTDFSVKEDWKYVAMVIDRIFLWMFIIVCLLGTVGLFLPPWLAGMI

T1 sequence (P04757 whole entry): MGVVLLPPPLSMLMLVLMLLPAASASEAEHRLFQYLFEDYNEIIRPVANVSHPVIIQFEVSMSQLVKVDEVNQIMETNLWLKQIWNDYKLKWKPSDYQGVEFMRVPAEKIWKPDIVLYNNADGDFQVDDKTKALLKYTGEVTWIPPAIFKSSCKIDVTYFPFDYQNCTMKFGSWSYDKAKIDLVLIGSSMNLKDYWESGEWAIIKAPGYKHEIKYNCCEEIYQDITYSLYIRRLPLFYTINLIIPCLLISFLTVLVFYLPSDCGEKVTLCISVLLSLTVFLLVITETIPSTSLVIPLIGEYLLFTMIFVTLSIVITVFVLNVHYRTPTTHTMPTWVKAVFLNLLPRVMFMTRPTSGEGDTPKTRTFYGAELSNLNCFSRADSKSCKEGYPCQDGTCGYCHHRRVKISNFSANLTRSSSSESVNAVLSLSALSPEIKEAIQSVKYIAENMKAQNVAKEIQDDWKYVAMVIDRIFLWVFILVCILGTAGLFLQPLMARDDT
T1 sequence (P12392 whole entry): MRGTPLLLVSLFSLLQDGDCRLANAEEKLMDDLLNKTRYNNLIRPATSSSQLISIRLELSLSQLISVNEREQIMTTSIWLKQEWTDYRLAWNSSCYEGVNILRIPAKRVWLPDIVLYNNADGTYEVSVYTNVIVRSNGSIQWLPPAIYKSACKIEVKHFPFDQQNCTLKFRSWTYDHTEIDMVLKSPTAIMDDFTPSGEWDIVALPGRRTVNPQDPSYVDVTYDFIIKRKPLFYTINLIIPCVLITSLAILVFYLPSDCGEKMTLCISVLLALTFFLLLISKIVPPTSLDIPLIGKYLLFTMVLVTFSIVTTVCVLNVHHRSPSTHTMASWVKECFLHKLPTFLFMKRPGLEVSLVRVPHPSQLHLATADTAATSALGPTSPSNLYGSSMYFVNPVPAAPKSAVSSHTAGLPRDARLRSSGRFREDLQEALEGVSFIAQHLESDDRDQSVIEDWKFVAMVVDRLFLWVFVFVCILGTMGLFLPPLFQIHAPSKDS
Chain of Nicotinic acetylcholine receptor alpha-4/beta-2 (Q9ERK7 whole entry): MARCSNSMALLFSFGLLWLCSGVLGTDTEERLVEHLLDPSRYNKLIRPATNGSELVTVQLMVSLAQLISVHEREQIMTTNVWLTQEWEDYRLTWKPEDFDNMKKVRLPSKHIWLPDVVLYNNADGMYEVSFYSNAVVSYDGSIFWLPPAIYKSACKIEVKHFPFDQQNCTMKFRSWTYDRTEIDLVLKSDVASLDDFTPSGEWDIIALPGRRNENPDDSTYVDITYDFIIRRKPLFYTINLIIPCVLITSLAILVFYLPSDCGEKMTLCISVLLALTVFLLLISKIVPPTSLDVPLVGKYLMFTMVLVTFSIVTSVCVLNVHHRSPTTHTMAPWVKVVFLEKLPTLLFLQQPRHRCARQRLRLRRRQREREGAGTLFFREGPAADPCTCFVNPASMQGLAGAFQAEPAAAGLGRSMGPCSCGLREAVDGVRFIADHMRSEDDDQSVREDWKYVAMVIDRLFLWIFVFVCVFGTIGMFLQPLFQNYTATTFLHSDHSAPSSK
Chain of Nicotinic acetylcholine receptor alpha-4/beta-2 (Q8R493 whole entry): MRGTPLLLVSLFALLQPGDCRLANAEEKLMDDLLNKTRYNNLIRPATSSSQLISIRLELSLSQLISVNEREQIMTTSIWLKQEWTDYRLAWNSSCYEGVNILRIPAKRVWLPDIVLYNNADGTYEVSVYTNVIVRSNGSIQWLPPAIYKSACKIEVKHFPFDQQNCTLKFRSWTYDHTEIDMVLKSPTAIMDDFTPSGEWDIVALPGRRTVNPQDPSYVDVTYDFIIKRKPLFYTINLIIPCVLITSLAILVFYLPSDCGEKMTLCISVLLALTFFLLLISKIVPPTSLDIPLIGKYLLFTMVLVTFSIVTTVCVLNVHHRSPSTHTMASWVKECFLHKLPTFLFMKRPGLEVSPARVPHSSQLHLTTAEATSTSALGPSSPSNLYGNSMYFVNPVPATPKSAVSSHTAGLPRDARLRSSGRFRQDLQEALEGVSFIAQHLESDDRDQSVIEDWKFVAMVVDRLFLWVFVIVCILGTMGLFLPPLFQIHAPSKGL
Chain of Neuronal acetylcholine receptor; alpha4/beta2 (Rattus norvegicus, UniProt P09483+P12390) (P09483 whole entry): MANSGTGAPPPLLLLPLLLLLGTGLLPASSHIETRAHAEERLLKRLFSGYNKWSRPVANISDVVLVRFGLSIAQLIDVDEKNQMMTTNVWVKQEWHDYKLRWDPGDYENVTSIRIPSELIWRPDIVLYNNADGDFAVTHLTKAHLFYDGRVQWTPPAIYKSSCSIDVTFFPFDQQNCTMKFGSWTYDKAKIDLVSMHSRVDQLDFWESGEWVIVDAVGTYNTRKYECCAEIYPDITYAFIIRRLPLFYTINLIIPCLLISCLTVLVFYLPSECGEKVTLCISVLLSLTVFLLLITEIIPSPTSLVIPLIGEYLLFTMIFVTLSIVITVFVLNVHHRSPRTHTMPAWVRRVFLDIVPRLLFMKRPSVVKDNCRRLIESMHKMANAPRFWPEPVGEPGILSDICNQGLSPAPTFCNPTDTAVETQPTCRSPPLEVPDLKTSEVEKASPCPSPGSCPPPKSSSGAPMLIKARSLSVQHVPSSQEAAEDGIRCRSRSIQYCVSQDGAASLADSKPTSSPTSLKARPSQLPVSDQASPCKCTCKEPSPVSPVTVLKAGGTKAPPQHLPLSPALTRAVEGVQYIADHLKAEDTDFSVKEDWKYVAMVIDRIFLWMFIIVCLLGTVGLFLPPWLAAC
Chain of Neuronal acetylcholine receptor; alpha4/beta2 (Rattus norvegicus, UniProt P09483+P12390) (P12390 whole entry): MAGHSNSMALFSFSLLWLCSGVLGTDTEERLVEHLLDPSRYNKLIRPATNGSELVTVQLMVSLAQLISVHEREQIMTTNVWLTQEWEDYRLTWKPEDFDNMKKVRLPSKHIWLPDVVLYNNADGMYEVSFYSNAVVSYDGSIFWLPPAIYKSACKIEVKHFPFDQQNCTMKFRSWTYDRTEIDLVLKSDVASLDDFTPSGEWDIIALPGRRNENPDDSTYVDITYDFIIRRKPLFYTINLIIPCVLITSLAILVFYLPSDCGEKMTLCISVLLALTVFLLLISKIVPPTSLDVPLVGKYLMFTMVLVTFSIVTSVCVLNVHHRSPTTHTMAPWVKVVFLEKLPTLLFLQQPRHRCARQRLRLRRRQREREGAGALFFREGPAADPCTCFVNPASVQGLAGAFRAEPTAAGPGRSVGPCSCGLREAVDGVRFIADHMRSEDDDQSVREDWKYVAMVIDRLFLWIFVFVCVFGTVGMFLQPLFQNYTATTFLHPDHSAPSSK
Chain of Neuronal acetylcholine receptor; alpha4/beta4 (P09483 whole entry): as the sequence (P09483 whole entry) above
Chain of Neuronal acetylcholine receptor; alpha4/beta4 (P12392 whole entry): as the sequence (P12392 whole entry) above
Chain of Neuronal acetylcholine receptor subunit alpha-7 (P36544 whole entry): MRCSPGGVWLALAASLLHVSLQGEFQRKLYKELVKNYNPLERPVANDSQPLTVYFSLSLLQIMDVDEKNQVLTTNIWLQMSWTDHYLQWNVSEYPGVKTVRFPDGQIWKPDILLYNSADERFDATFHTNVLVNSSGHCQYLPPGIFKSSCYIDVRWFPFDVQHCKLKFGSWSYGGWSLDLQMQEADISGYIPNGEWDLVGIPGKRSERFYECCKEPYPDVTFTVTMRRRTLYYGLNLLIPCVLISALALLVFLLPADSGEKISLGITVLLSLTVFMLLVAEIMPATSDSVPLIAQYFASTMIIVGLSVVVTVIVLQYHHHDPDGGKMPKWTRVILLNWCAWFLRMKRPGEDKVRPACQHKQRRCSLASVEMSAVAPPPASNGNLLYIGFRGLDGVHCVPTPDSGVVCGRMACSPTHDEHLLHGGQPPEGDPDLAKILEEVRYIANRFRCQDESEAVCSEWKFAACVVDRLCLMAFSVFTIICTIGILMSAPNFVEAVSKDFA

Structure (SMILES)	IC50 [2] [µM]	IC50 [3] [µM]	Ki [4] [µM]	Ki [5] [µM]	inhibition [6]	Ki [7] [µM]	Ki [8] [µM]	further results
CO[C@H]1CC=C2CCN3CCC4=C(CC(=O)OC4)[C@]23C1								Ki [1]: 10.5 µM
Oc1cc2c(cc1O)[C@]13CCCC[C@H]1CCN3CC2 (relative stereo)	0.58	50	7.3	1.5	Dose-dependent effect	30	19	
COc1cccc(C2c3cc(OC)c(OC)cc3CCN2C)c1 (stereo unspecified)	> 300			300				
c1c2c(cc3c1OCO3)C1CCCN1CC2 (racemic)	3.3	100		0.55	Dose-dependent effect	100	21	
COc1cc2c(cc1O)CCN1CCCC21 (racemic)	50	300	500	100	Dose-dependent effect	300	100	
CN1CCc2cc3c(cc2C1)OCO3	2.6	300	500	1.7	Dose-dependent effect	300	50	
COc1cc2c(cc1O)C1CCCN1CC2 (racemic)	23	300	300	3.4	Dose-dependent effect	100	100	
COc1cc2c(cc1OC)C1CCCN1CC2 (racemic)	31	100	> 500	5.5	Dose-dependent effect	300	100	
COc1cc2c(cc1O)CCN1CC=C3C=C[C@H](OC)C[C@]321 [ERYSODINE]								Ki [1]: 7.5 µM
CCCCC1c2cc(OC)c(OC)cc2CCN1C (stereo unspecified)	> 300			30				
c1c2c(cc3c1OCO3)[C@]13CCCC[C@H]1CCN3CC2 (relative stereo)	9.2	50	18	7.3	Dose-dependent effect	30	50	
COc1cc2c(cc1OC)CN(C)CC2	12	100	> 500	0.87	Dose-dependent effect	300	300	Ki [9]: 46.7 µM; Ratio Ki (Rattus norvegicus [10]): > 300; Ki [11]: > 10000 µM; Ratio Ki [12]: > 300; Ki [13]: 129 µM; Ratio Ki (Rattus norvegicus [14]): > 300; Activity (Mus musculus): Active
COc1cc2c(cc1O)CCN1CC[C@@H]3CCCC[C@@]231 (relative stereo)	2.3	50	20	8.5	Dose-dependent effect	100	50	
COc1ccc(C2c3cc(OC)c(OC)cc3CCN2C)cc1OC (stereo unspecified)	> 300			> 300				
COc1cc2c(cc1OC)[C@]13CCCC[C@H]1CCN3CC2 (relative stereo)	31	50	30	100	Dose-dependent effect	100	100	
COc1cc2c(cc1OC)C(C1CCCCC1)N(C)CC2 (stereo unspecified)	> 300			300				
COc1cc2c(cc1O)CN(C)CC2	4.4	> 1000	> 500	1.7	Dose-dependent effect	300	100	
COc1cc2c(cc1OC)C(c1ccccc1)N(C)CC2 (stereo unspecified)	> 300			100				
COc1cc2c(cc1OC)[C@]13C[C@@H](OC)C=CC1=CCN3CC2 [ERYSOTRINE]								Ki [15]: 0.6 µM
COc1cc2c(cc1O)CCN(C)C2	33	1000	> 500	10	Dose-dependent effect	300	100	
COc1cc2c(cc1O)[C@]13CCCC[C@H]1CCN3CC2 (relative stereo)	2.9	33	5.5	18	Dose-dependent effect	30	23	
Oc1cc2c(cc1O)C1CCCN1CC2 (racemic)	100	1000	300	11	Dose-dependent effect	100	50	
CN1CCc2cc(O)c(O)cc2C1	16	> 1000	> 500	6.8	Dose-dependent effect	100	100	
CCC1c2cc(OC)c(OC)cc2CCN1C (stereo unspecified)	> 300			300				
